Measurements from ChEMBL document CHEMBL1250448, “Inhibitor hijacking of Akt activation” (Nat Chem Biol, 2009).

What follows are molecules tested against Tyrosine-protein kinase Yes (Homo sapiens) (UniProt P07947) (assay: Inhibition of YES1 at 1 uM in presence of 10 uM ATP by Select Screen kinase assay relative to untreated control).
In short: (§1)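 Commercial SelectScreen profiling panel of 220 purified kinases. Each kinase was tested at a single inhibitor concentration of 1 μM, and activity was expressed as percent inhibition.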
In the case of `COc1ccccc1N1CCN(c2ncnc3[nH]nc(Br)c23)CC1`, the inhibition is reported as 20%.
`O=C(NCCCNc1nc(Nc2cccc(NC(=O)N3CCCC3)c2)ncc1I)c1cccs1` gave an inhibition of 36%.
Molecule `Cc1n[nH]c2ccc(-c3cncc(OC[C@@H](N)Cc4c[nH]c5ccccc45)c3)cc12` has an inhibition of 20%.

What follows are molecules tested against T1, Homeodomain-interacting protein kinase 4 (Homo sapiens) (UniProt Q8NE63) (assay: Inhibition of HIPK4 at 1 uM in presence of 10 uM ATP by Select Screen kinase assay relative to untreated control).
T1 sequence (whole entry): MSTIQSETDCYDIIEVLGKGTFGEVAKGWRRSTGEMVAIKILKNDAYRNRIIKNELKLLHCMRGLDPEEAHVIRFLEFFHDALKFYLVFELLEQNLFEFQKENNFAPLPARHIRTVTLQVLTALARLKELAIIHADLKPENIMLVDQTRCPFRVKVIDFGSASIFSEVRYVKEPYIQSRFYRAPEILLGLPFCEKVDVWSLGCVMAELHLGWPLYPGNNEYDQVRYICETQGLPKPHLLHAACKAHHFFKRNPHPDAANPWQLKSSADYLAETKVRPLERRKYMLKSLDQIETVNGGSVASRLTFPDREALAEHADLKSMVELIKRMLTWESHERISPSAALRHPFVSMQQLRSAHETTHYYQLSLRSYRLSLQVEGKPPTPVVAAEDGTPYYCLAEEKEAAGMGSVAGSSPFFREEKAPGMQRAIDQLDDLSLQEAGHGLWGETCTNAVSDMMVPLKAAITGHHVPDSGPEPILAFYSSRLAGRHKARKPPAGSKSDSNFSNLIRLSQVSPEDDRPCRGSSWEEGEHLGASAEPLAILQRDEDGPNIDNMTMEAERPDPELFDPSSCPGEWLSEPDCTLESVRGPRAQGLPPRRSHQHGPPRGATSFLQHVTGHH
In short: (§2)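 Single-concentration profiling at 1 μM against a panel of 220 purified kinases, run as an outsourced SelectScreen kinase profiling service. Activity is expressed as percent inhibition.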
`COc1ccccc1N1CCN(c2ncnc3[nH]nc(Br)c23)CC1` gave an inhibition of 18%.
In the case of `O=C(NCCCNc1nc(Nc2cccc(NC(=O)N3CCCC3)c2)ncc1I)c1cccs1`, the inhibition is reported as 48%.
For `Cc1n[nH]c2ccc(-c3cncc(OC[C@@H](N)Cc4c[nH]c5ccccc45)c3)cc12`, the inhibition was 75%.

Each molecule was assayed against Tyrosine-protein kinase Srms (Homo sapiens) (UniProt Q9H3Y6) (assay: Inhibition of SRMS at 1 uM in presence of 10 uM ATP by Select Screen kinase assay relative to untreated control).
In short: as §1
In the case of `COc1ccccc1N1CCN(c2ncnc3[nH]nc(Br)c23)CC1`, the inhibition is reported as 7%.
Work on `O=C(NCCCNc1nc(Nc2cccc(NC(=O)N3CCCC3)c2)ncc1I)c1cccs1` yielded an inhibition of 10%.
`Cc1n[nH]c2ccc(-c3cncc(OC[C@@H](N)Cc4c[nH]c5ccccc45)c3)cc12` was tested, and the inhibition was -1%.

The molecules below were run against G protein-coupled receptor kinase 6 (Homo sapiens) (UniProt P43250) (assay: Inhibition of GRK6 at 1 uM in presence of 10 uM ATP by Select Screen kinase assay relative to untreated control).
In short: as §2
For `COc1ccccc1N1CCN(c2ncnc3[nH]nc(Br)c23)CC1`, the inhibition was 27%.
Work on `O=C(NCCCNc1nc(Nc2cccc(NC(=O)N3CCCC3)c2)ncc1I)c1cccs1` yielded an inhibition of 2%.
Molecule `Cc1n[nH]c2ccc(-c3cncc(OC[C@@H](N)Cc4c[nH]c5ccccc45)c3)cc12` has an inhibition of 78%.

What follows are molecules tested against Homeodomain-interacting protein kinase 1 (Homo sapiens) (UniProt Q86Z02) (assay: Inhibition of HIPK1 at 1 uM in presence of 10 uM ATP by Select Screen kinase assay relative to untreated control).
Chain of Homeodomain-interacting protein kinase 1 (Homo sapiens) (Q86Z02 whole entry, looked up): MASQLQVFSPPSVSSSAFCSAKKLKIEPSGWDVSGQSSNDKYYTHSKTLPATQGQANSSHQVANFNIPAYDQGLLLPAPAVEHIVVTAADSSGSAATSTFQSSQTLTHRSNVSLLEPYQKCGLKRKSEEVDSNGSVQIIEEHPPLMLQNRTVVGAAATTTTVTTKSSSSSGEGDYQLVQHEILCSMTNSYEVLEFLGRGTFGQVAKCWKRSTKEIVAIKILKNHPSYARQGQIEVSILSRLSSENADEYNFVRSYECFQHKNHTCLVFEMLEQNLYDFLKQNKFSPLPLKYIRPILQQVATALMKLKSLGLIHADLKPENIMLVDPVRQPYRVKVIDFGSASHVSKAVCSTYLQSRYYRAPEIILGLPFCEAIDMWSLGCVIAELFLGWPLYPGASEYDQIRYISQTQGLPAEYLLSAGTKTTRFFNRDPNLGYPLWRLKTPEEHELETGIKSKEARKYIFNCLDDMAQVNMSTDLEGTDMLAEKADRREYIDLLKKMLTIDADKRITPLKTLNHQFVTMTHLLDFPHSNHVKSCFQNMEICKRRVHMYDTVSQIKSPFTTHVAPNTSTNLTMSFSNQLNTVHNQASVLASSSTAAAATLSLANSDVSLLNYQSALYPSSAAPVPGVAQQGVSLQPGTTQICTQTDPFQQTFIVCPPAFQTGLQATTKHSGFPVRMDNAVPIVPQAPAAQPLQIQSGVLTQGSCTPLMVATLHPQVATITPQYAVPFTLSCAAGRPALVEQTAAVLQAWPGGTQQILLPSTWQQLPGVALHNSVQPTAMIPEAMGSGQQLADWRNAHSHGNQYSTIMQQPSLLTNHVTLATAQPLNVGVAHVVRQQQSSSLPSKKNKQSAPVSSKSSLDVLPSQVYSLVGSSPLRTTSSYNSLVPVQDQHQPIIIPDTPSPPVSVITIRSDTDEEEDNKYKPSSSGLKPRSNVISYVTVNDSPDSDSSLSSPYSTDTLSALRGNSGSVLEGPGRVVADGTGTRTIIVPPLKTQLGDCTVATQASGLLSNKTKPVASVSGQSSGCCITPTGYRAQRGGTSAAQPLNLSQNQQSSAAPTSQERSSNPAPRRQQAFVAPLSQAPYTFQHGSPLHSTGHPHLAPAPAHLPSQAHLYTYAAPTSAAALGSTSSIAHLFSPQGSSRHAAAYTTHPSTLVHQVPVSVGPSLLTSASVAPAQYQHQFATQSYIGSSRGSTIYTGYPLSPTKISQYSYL
In short: as §2
Molecule `COc1ccccc1N1CCN(c2ncnc3[nH]nc(Br)c23)CC1` has an inhibition of 34%.
For `O=C(NCCCNc1nc(Nc2cccc(NC(=O)N3CCCC3)c2)ncc1I)c1cccs1`, the inhibition was 18%.
Molecule `Cc1n[nH]c2ccc(-c3cncc(OC[C@@H](N)Cc4c[nH]c5ccccc45)c3)cc12` has an inhibition of 68%.

What follows are molecules tested against Tyrosine-protein kinase Lck (Homo sapiens) (UniProt P06239) (assay: Inhibition of LCK at 1 uM in presence of 10 uM ATP by Select Screen kinase assay relative to untreated control).
Chain of Tyrosine-protein kinase Lck (Homo sapiens) (P06239 2-509 limits assumed): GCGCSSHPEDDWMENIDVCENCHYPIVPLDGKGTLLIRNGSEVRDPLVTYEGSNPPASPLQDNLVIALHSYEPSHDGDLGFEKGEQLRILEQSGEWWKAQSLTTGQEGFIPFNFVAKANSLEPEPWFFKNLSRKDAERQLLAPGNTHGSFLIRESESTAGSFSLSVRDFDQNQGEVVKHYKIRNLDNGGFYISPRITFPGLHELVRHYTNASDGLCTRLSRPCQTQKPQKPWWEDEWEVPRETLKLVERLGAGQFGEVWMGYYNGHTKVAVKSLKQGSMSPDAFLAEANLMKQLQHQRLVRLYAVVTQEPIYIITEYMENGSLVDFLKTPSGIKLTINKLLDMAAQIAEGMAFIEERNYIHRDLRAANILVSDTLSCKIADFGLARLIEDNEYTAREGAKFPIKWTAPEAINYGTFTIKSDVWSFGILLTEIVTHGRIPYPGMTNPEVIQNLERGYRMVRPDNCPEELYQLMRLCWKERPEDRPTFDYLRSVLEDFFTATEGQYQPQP
In short: as §2
`COc1ccccc1N1CCN(c2ncnc3[nH]nc(Br)c23)CC1` gave an inhibition of 16%.
`O=C(NCCCNc1nc(Nc2cccc(NC(=O)N3CCCC3)c2)ncc1I)c1cccs1` showed an inhibition of 30%.
`Cc1n[nH]c2ccc(-c3cncc(OC[C@@H](N)Cc4c[nH]c5ccccc45)c3)cc12` gave an inhibition of 14%.

What follows are molecules tested against Myosin light chain kinase 2, skeletal/cardiac muscle (Homo sapiens) (UniProt Q9H1R3) (assay: Inhibition of MYLK2 at 1 uM in presence of 100 uM ATP by Select Screen kinase assay relative to untreated control).
In short: as §2
`COc1ccccc1N1CCN(c2ncnc3[nH]nc(Br)c23)CC1` gave an inhibition of 12%.
Work on `O=C(NCCCNc1nc(Nc2cccc(NC(=O)N3CCCC3)c2)ncc1I)c1cccs1` yielded an inhibition of 25%.
`Cc1n[nH]c2ccc(-c3cncc(OC[C@@H](N)Cc4c[nH]c5ccccc45)c3)cc12` gave an inhibition of 22%.

The molecules below were run against Macrophage colony-stimulating factor 1 receptor (Homo sapiens) (UniProt P07333) (assay: Inhibition of CSF1R at 1 uM in presence of 10 uM ATP by Select Screen kinase assay relative to untreated control).
Chain of Macrophage colony-stimulating factor 1 receptor (Homo sapiens) (P07333 whole entry): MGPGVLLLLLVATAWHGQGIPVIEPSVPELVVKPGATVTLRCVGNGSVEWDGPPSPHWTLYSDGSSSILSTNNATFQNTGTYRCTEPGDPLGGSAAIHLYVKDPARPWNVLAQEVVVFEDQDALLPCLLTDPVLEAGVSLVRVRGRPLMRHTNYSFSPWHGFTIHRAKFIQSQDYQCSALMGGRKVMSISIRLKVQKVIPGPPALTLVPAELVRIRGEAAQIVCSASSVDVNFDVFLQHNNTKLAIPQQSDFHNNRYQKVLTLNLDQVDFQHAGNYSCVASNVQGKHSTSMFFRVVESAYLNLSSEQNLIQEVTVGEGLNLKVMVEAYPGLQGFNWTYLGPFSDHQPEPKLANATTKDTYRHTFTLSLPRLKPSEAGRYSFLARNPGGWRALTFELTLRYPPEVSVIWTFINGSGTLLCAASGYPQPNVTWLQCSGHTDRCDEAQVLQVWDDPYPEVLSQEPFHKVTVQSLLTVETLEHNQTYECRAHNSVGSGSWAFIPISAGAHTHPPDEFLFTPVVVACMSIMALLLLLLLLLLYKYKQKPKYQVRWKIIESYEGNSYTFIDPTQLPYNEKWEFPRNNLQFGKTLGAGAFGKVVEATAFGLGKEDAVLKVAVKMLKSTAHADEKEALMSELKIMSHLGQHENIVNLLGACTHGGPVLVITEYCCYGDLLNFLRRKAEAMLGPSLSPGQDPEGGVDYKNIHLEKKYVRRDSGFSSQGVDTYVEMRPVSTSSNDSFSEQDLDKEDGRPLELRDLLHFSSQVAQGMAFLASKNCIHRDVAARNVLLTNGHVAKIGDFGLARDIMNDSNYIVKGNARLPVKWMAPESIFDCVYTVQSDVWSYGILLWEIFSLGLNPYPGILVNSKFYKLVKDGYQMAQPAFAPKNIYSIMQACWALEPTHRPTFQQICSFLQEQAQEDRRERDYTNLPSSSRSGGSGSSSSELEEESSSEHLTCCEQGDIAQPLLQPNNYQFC
In short: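 Single-point screen at 1 μM against a panel of 220 purified kinases, run by Invitrogen staff as a SelectScreen profiling service. Read-out is percent inhibition of kinase activity.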
`COc1ccccc1N1CCN(c2ncnc3[nH]nc(Br)c23)CC1` showed an inhibition of 26%.
In the case of `O=C(NCCCNc1nc(Nc2cccc(NC(=O)N3CCCC3)c2)ncc1I)c1cccs1`, the inhibition is reported as 44%.
`Cc1n[nH]c2ccc(-c3cncc(OC[C@@H](N)Cc4c[nH]c5ccccc45)c3)cc12` showed an inhibition of 5%.

These molecules were tested against T2, Protein kinase C iota type (Homo sapiens) (UniProt P41743) (assay: Inhibition of PRKCI at 1 uM in presence of 10 uM ATP by Select Screen kinase assay relative to untreated control).
T2 sequence (whole entry): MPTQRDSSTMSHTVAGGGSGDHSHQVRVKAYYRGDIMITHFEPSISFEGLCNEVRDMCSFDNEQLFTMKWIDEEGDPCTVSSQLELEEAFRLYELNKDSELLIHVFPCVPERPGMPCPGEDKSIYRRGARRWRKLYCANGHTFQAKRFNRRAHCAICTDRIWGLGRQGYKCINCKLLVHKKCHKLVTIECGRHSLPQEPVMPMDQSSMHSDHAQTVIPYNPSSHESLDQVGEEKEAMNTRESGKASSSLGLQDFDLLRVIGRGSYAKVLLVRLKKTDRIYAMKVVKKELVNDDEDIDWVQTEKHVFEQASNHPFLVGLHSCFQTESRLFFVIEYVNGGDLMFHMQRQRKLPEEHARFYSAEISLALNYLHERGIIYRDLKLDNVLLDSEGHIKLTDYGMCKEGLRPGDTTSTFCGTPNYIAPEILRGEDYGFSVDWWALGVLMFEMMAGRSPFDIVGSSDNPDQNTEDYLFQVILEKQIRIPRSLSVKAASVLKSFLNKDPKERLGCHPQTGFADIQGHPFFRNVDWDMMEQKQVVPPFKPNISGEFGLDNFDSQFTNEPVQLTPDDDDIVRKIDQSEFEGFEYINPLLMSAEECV
In short: as §1
With `COc1ccccc1N1CCN(c2ncnc3[nH]nc(Br)c23)CC1` the inhibition was 13%.
Molecule `O=C(NCCCNc1nc(Nc2cccc(NC(=O)N3CCCC3)c2)ncc1I)c1cccs1` has an inhibition of 21%.
`Cc1n[nH]c2ccc(-c3cncc(OC[C@@H](N)Cc4c[nH]c5ccccc45)c3)cc12` was tested, and the inhibition was 10%.

These molecules were tested against Serine/threonine-protein kinase PAK 2 (Homo sapiens) (UniProt Q13177) (assay: Inhibition of PAK2 at 1 uM in presence of 10 uM ATP by Select Screen kinase assay relative to untreated control).
In short: as §1
With `COc1ccccc1N1CCN(c2ncnc3[nH]nc(Br)c23)CC1` the inhibition was 9%.
`O=C(NCCCNc1nc(Nc2cccc(NC(=O)N3CCCC3)c2)ncc1I)c1cccs1` gave an inhibition of 5%.
In the case of `Cc1n[nH]c2ccc(-c3cncc(OC[C@@H](N)Cc4c[nH]c5ccccc45)c3)cc12`, the inhibition is reported as 55%.

What follows are molecules tested against Fibroblast growth factor receptor 2 (Homo sapiens) (UniProt P21802) (assay: Inhibition of FGFR2 at 1 uM in presence of 10 uM ATP by Select Screen kinase assay relative to untreated control).
Chain of Fibroblast growth factor receptor 2 (Homo sapiens) (P21802 22-821 limits assumed): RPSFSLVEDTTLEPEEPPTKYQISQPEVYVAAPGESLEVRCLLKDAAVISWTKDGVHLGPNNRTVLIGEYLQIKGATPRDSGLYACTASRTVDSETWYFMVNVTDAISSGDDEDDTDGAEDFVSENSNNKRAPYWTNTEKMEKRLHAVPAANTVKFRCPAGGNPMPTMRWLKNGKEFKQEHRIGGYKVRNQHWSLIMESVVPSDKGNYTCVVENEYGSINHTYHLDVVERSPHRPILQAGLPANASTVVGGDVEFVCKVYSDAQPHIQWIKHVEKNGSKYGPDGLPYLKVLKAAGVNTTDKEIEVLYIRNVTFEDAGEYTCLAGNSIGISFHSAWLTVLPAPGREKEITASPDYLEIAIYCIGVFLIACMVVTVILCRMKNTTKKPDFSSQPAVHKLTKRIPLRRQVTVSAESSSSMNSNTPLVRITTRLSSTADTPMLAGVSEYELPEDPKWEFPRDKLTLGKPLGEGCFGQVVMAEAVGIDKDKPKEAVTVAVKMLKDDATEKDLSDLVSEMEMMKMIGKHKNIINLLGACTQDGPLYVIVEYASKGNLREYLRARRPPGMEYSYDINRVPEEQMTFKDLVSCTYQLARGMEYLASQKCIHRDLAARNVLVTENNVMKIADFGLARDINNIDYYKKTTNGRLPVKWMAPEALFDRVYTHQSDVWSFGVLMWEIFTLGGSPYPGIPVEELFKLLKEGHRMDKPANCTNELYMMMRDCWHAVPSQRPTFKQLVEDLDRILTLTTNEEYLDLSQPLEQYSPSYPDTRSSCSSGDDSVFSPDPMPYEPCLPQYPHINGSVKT
In short: as §2
`COc1ccccc1N1CCN(c2ncnc3[nH]nc(Br)c23)CC1` showed an inhibition of 12%.
`O=C(NCCCNc1nc(Nc2cccc(NC(=O)N3CCCC3)c2)ncc1I)c1cccs1` showed an inhibition of 51%.
Work on `Cc1n[nH]c2ccc(-c3cncc(OC[C@@H](N)Cc4c[nH]c5ccccc45)c3)cc12` yielded an inhibition of 3%.

These molecules were tested against Hepatocyte growth factor receptor (Homo sapiens) (UniProt P08581) (assay: Inhibition of MET at 1 uM in presence of 10 uM ATP by Select Screen kinase assay relative to untreated control).
Chain of Hepatocyte growth factor receptor (Homo sapiens) (P08581 whole entry): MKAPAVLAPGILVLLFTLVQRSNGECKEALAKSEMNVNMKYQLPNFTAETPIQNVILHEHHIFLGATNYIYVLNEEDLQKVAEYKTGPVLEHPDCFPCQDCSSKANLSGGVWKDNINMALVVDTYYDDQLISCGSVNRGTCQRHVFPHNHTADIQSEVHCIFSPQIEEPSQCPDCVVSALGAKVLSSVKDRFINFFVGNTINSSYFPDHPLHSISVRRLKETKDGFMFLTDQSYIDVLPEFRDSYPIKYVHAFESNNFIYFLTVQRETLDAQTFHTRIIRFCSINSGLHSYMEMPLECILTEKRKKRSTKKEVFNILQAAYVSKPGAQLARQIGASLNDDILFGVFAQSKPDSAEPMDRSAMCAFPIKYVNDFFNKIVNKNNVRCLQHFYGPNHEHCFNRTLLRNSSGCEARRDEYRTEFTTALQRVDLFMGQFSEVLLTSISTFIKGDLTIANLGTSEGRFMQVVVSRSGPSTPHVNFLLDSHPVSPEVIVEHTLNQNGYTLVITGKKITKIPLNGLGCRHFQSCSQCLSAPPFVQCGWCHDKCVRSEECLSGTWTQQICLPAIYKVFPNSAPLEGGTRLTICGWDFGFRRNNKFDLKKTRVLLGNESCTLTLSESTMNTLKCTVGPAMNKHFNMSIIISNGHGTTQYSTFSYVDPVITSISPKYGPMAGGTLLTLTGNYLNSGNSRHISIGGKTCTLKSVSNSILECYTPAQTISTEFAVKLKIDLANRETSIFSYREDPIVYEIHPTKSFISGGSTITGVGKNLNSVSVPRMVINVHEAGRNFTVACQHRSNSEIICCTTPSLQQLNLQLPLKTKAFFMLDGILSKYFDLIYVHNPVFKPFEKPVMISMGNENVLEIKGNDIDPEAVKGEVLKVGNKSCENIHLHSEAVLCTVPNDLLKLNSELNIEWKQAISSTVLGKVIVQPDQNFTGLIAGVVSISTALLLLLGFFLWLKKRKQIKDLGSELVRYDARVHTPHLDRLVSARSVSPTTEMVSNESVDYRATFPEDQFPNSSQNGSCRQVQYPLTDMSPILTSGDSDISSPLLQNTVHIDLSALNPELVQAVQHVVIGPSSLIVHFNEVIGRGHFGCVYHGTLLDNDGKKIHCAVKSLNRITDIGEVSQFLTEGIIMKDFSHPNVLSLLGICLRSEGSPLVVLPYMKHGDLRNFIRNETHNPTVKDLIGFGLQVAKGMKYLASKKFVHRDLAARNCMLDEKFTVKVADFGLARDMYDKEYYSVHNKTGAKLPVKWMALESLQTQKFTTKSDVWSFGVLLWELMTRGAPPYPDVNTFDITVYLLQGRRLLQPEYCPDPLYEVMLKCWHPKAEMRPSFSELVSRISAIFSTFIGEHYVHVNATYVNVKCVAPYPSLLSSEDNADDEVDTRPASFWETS
In short: as §2
`COc1ccccc1N1CCN(c2ncnc3[nH]nc(Br)c23)CC1` gave an inhibition of 8%.
With `O=C(NCCCNc1nc(Nc2cccc(NC(=O)N3CCCC3)c2)ncc1I)c1cccs1` the inhibition was 11%.
With `Cc1n[nH]c2ccc(-c3cncc(OC[C@@H](N)Cc4c[nH]c5ccccc45)c3)cc12` the inhibition was 12%.

These molecules were tested on Fibroblast growth factor receptor 3 (Homo sapiens), P22607 [K650E] (assay: Inhibition of FGFR3 K650E mutant at 1 uM in presence of 10 uM ATP by Select Screen kinase assay relative to untreated control).
In short: as §2
`COc1ccccc1N1CCN(c2ncnc3[nH]nc(Br)c23)CC1` was tested, and the inhibition was 12%.
`O=C(NCCCNc1nc(Nc2cccc(NC(=O)N3CCCC3)c2)ncc1I)c1cccs1` was tested, and the inhibition was 38%.
Molecule `Cc1n[nH]c2ccc(-c3cncc(OC[C@@H](N)Cc4c[nH]c5ccccc45)c3)cc12` has an inhibition of 8%.

The molecules below were run against High affinity nerve growth factor receptor (Homo sapiens) (UniProt P04629) (assay: Inhibition of NTRK1 at 1 uM in presence of 100 uM ATP by Select Screen kinase assay relative to untreated control).
In short: as §1
Molecule `COc1ccccc1N1CCN(c2ncnc3[nH]nc(Br)c23)CC1` has an inhibition of 34%.
With `O=C(NCCCNc1nc(Nc2cccc(NC(=O)N3CCCC3)c2)ncc1I)c1cccs1` the inhibition was 84%.
In the case of `Cc1n[nH]c2ccc(-c3cncc(OC[C@@H](N)Cc4c[nH]c5ccccc45)c3)cc12`, the inhibition is reported as 42%.

These molecules were tested against Serine/threonine-protein kinase PLK1 (Homo sapiens) (UniProt P53350) (assay: Inhibition of PLK1 at 1 uM in presence of 10 uM ATP by Select Screen kinase assay relative to untreated control).
In short: as §1
`COc1ccccc1N1CCN(c2ncnc3[nH]nc(Br)c23)CC1` showed an inhibition of 12%.
For `O=C(NCCCNc1nc(Nc2cccc(NC(=O)N3CCCC3)c2)ncc1I)c1cccs1`, the inhibition was 14%.
Work on `Cc1n[nH]c2ccc(-c3cncc(OC[C@@H](N)Cc4c[nH]c5ccccc45)c3)cc12` yielded an inhibition of 1%.
